A short description of series [1]: Tested for percent inhibition of carrageenan paw edema in rat, administered orally at a dose of one tenth of lethal dose. The format is organism-based. The conditions noted are these: in vivo, po. The method, boiled down:
(§1)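 1 h later, 0.1 mL of 1% carrageenan was injected into the right hind-paw plantar tissue. Paw swelling was measured by mercury-displacement plethysmometry 3 h after carrageenan, compared with controls.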
In general terms: Carrageenan injected into the paw causes an acute inflammation.

Series [2] addresses Cyclooxygenase (Bos taurus) (UniProt O62664+O62698). The experiment in a line: Inhibition of prostaglandin synthetase in bovine seminal vesicle microsomes using Beckman liquid scintillation counter at 10 e-5 M. The conditions noted are these: Microsome.
For series [3], the system named is Rattus norvegicus. The series can be described thus: Percent inhibition of carrageenan paw edema in rat, administered orally at a dose of one tenth of oral lethal dose in mice. Format: functional. Put shortly:
as §1

The nature of series [4]: Lethal dose in mice determined by Litchfield and Wilcoxon methods after peroral administration. Format: toxicity, organism-based. The conditions noted are these: mouse, in vivo, po. The method, boiled down: (§2)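 Median lethal dose found after oral dosing of mice, four mice per dose level, and calculated by the Litchfield–Wilcoxon method.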
Series [5] concerns Rattus norvegicus. The experiment in a line: Total score is the sum of scores obtained in the adjuvant arthritis, acute toxicity, carrageenan edema, and prostaglandin synthetase assay. Format: functional.
The nature of series [6]: Toxic score was measured as lethal dose in orally administered mice;Values ranges from: 500-1000. The format is toxicity, organism-based. The conditions noted are these: mouse, in vivo, po. Put shortly: (§3)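 Score derived from mouse oral LD50 (Litchfield–Wilcoxon, four mice per dose), in mg/kg: >1000 = 3; 500-1000 = 2; <500 = 1.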
For series [7], the species on record is Rattus norvegicus. The series can be described thus: Average percent inhibition (arthritis score=0) of the swelling of both injected and non injected paw was measured. The format is functional. Put shortly:
(§4)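 Adjuvant arthritis in inbred female Lewis rats, groups of six, acclimatized 2 weeks. Arthritis induced by injecting 0.1 mL M. butyricum in mineral oil (3 mg/mL) into right hind paw plantar tissue. Oral dosing daily from adjuvant day to day 28: 10 (mg/kg)/day if mouse oral LD50 ≥1000 mg/kg, else 5 (mg/kg)/day. Swelling of injected and noninjected paws measured day 28 by mercury-displacement plethysmometry; mean percent inhibition scored 0–3.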

For series [8], the species on record is Rattus norvegicus. The series can be described thus: Tested for inhibition in the rat paw injected with carrageenan. The format is functional. Also noted: concentration or dose not given beside the values.
The species entered for series [9] is Rattus norvegicus. The series can be described thus: Tested for inhibition in the rat paw not injected with […]. Format: functional. Also noted: concentration or dose not given beside the values. Put shortly:
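Adjuvant-induced arthritis, female Lewis rats, six per group: M. butyricum in mineral oil (3 mg/mL, 0.1 mL) injected into right hind paw plantar tissue. Daily oral dosing from adjuvant day to day 28, 10 or 5 (mg/kg)/day according to mouse oral LD50 (≥1000 or <1000 mg/kg). Injected and noninjected paw swelling read by mercury-displacement plethysmometry on day 28.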

Series [10] is described as follows: Toxic score (3) was measured as lethal dose in orally administered mice. Format: toxicity, organism-based. The settings on record: mouse, in vivo, po. Put shortly:
as §3

The species entered for series [11] is Rattus norvegicus. The experiment in a line: Average percent inhibition (arthritis score) of the swelling of both injected and non injected paw was measured; […]. The format is functional.
Series [12] is filed under the species Rattus norvegicus. The series can be described thus: Tested for enhancement in the rat paw not injected with carrageenan. The format is functional.
The species named for series [13] is Rattus norvegicus. The series can be described thus: Tested for enhancement in the rat paw injected with carrageenan. The format is functional.
For series [14], the species on record is Rattus norvegicus. The experiment in a line: Average percent inhibition of the swelling of both injected and non injected paw was measured. The format is functional. Put shortly: as §4
The species entered for series [15] is Rattus norvegicus. The experiment in a line: Average percent inhibition (arthritis score=2) of the swelling of both injected and non injected paw was measured;values ranges from: […]-[…]. The format is functional.
The species entered for series [16] is Rattus norvegicus. The series can be described thus: Average percent inhibition (arthritis score)of the swelling of both injected and non injected paw was measured; […]. The format is functional.
For series [17], the system named is Rattus norvegicus. The experiment in a line: Effective dose against analgesic activity (peroral administration). Format: functional. The settings on record: po.
Series [18] relates to Rattus norvegicus. The experiment in a line: Effective dose against carrageenan edema(peroral administration). Format: functional. The conditions noted are these: po. The method, boiled down: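 Sprague-Dawley rats fasted 18 h, dosed orally in 0.5% carboxymethylcellulose suspension 1 h before 0.1 mL of 1% carrageenan into right hind paw plantar tissue. Paw swelling in treated versus control rats measured 3 h post-carrageenan by mercury-displacement plethysmometry; ED50 given in mg/kg po.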

The species entered for series [19] is Rattus norvegicus. The experiment in a line: Average percent inhibition (arthritis score=3) of the swelling of both injected and non injected paw was measured. Format: functional. The method, boiled down: as §4
In series [20] the test system is Rattus norvegicus. The series can be described thus: Effective dose against nystatin edema(peroral administration). The conditions noted are these: po. The format is functional.
The test system of series [21] is Rattus norvegicus. The series can be described thus: Minimum effective dose against adjuvant arthritis on administration). The format is functional. The conditions noted are these: read-out: MED. The method, boiled down: (§5)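 Female Lewis rats given adjuvant arthritis by plantar M. butyricum in mineral oil. Oral daily dosing either from adjuvant day to day 28 (continuous), day 16 to day 28 (therapeutic), or day 5 pre- to day 5 postadjuvant (prophylactic). MED: lowest dose producing significant (p < 0.05) inhibition of noninjected paw swelling on day 28, by plethysmometry.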

The nature of series [22]: Lethal dose in rats(peroral administration). Format: toxicity, organism-based. The settings on record: rat, in vivo, po.
The nature of series [23]: Lethal dose in mice(peroral administration). Format: toxicity, organism-based. The conditions noted are these: mouse, in vivo, po. The method, boiled down:
as §2

Series [24] can be described thus: Inhibitory concentration against PG synthetase. The format is functional.
The species entered for series [25] is Rattus norvegicus. The experiment in a line: Minimum effective dose is the lowest dose preventing any futher increase in body temperature. Format: functional. The conditions noted are these: read-out: MED. Put shortly:
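Antipyretic test, oral dosing; MED defined as the lowest dose preventing any further increase of body temperature.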

Series [26] deals with Rattus norvegicus. The experiment in a line: Effective dose against gastroulcerogenic activity (peroral administration). The format is functional. The settings on record: po. The method, boiled down:
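Groups of six Sprague-Dawley rats given oral doses once daily for 3 days; inner stomach surface examined for lesions 24 h after last dose. ED50 is the dose giving macroscopically visible lesions in 50% of rats.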

The test system of series [27] is Rattus norvegicus. The series can be described thus: Minimum effective dose against adjuvant arthritis on therapeutic dosing (peroral administration). Format: functional. The conditions noted are these: po, read-out: MED. The method, boiled down: as §5
Series [28] relates to Rattus norvegicus. The experiment in a line: Minimum effective dose against adjuvant arthritis on prophylactic dosing (peroral administration). Format: functional. The settings on record: po, read-out: MED. The method, boiled down:
as §5

SMILES strings stand for the structures. A value given as a limit tells only on which side of the number the result lay.

For orientation: LD50 means the dose expected to kill half of the subjects tested. By inhibition is commonly meant the drop in the measured response relative to a control, in per cent. By Inhibition is commonly meant the change of the read-out against control, counted positive when it falls. Usually ED50 stands for the midpoint of the dose-response relation. By IC50 is commonly meant the point on the concentration scale where inhibition reaches its midpoint.

As for `CCCCCC/N=C(\Nc1nccs1)Nc1cc(C)nc2ccccc12`, the LD50 in series [1] came out at 8 mg/kg. Also, the inhibition in series [2] was -23.8%.
Take `CCOc1cc(N/C(=N/C(C)(C)C)Nc2nccs2)c2ccccc2n1`: the Inhibition was 39% in series [3], below 10% in [7], 8% in series [8] and 13% in series [9]. The figures for the LD50 in series [4] and in series [6] were 800 mg/kg and 1000 mg/kg, respectively. Besides, the Total score in series [5] came to 6. In series [2], the inhibition stood at 88.9%.
For the compound `Cc1cc(/N=C(\Nc2cc(C)nc3ccccc23)NC2CCCCC2)sn1`, the Inhibition in series [3] turned out to be 48%; in series [8], 1%; in series [11] it was 29%; in series [9], 21%. Further, the LD50 in series [4] and in series [10] was above 1000 mg/kg each time. The Total score in series [5] is listed as 9. In addition, in series [2], the inhibition turned out to be 83.2%.
As for `Cc1csc(/N=C(\Nc2cc(C)nc3ccccc23)NC2CCCCC2)n1`, the Inhibition in series [3] is on record as 38%; in series [14] it was below 10%. Further, the LD50 in series [4] and in series [10] was above 1000 mg/kg in each case. In addition, the Enhancement in series [12] stood at 23%; in series [13], 15%. Moreover, the Total score in series [5] came to 7. For the same compound, the inhibition in series [2] came out at 89.3%.
For the compound `Cc1cc(N/C(=N\C2CC2)Nc2nccs2)c2ccccc2n1`, the Inhibition in [3] amounted to 65%; in series [15], 49%; in [8], 53%; in series [9], 30%. In addition, the LD50 in [4] came out at 600 mg/kg. Moreover, the Total score in series [5] came out at 7. Besides, the inhibition in [2] is 15.8%.
On to `Cc1cc(N/C(=N/C(C)(C)C)Nc2nnc(C)s2)c2ccccc2n1`, for which the Inhibition is 85% in series [3], 45% in [8], 49% in series [16] and 51% in [9]. For the same compound, the LD50 in series [4] and in series [10] was above 1000 mg/kg throughout. Moreover, the Total score in [5] was 9. Moreover, the inhibition in series [2] amounted to 33%.
Turning to `Cc1cc(/N=C(\Nc2nccs2)NC2CCCCC2)c2ccccc2n1` [TIMEGADINE], the ED50 is 68.5 mg/kg in series [17], 29.6 mg/kg in series [18], 26.5 mg/kg in series [20] and 170 mg/kg in series [26]. Moreover, the Inhibition is reported as 68% in series [3], “>=50%” in [19], 53% in series [8] and 63% in [9]. For the same compound, the LD50 in series [4] was above 1000 mg/kg; in [10], above 1000 mg/kg; in series [22], 1220 mg/kg; in series [23], above 1000 mg/kg. Besides, the Total score in [5] came out at 12. Besides, the minimal effective dose in series [21] was 3 mg/kg; in series [25] it was 12.4 mg/kg; in [27], 10 mg/kg; in series [28] it was 10 mg/kg. In addition, in series [2], the inhibition was found to be 100%. The compound also yielded an IC50 in series [24] of 2500 nM.

The values are drawn from ChEMBL document CHEMBL1121519, “Basic antiinflammatory compounds. N,N',N''-Trisubstituted guanidines” (J Med Chem, 1980).
